Bioassay records (PubChem)
Rows were chosen to be rich in hits. Some 2.5% of all compounds tested hit in one or more screens of this group.
SENP8 block-1: human SENP8 protease inhibitors, primary screen, biochemical, fluorescence, Nedd8 protein substrate, uHTS. actives 0.64% (n = 360,000). inhibition, % at 20 µM. Sentrin-specific protease 8 (Homo sapiens), Q96LD8. recombinant SENP8; in the data active = inhibition mostly above about 40%, no sharp cut-off; inactive = mostly below about 27%
Target sequence (Q96LD8 whole entry, looked up): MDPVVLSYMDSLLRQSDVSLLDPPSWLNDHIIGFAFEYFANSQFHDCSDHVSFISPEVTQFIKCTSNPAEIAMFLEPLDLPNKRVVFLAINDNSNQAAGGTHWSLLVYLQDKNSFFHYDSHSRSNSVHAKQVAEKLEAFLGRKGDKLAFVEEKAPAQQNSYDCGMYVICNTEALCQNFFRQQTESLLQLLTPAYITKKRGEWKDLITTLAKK
SENP6 block: SENP6 protease inhibitors, primary screen, biochemical, luminescence, uHTS; Recombinant SENP6 catalytic domain, aminoluciferin luminescence; Sentrin-specific protease 6 (Homo sapiens), Q9GZR1; inhibition, % at 10 µM; actives 1.8% (n = 330,000); AID 2599, 2010;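 active = inhibition above about 50% at the single tested dose, limit read from the data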;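 note: plate controls were DMSO wells with enzyme for no effect and DMSO wells lacking enzyme for full effect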
SENP1 FRET inh: human SENP1 catalytic domain inhibitors, primary screen, biochemical, FRET, uHTS; Sentrin-specific protease 1 (Homo sapiens), Q9P0U3; inhibition, % at 10 µM; actives 0.21% (n = 360,000); recombinant SENP1 catalytic domain, CyPet-SUMO1-YPet FRET cleavage; AID 624204, 2012;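 active = inhibition at least 30% at 10 µM, raw YFP signal under a set limit, fluorescence ratio 0.5 to 1.5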;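 note: 0% = enzyme with DMSO and 100% = no enzyme wells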
Target sequence (Q9P0U3 419-644 limits assumed): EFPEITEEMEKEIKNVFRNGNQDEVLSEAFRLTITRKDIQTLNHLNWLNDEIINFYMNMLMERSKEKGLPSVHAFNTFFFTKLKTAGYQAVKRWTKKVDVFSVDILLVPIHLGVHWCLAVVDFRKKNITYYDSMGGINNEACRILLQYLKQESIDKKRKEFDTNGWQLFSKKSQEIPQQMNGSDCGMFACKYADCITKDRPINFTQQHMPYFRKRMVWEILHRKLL
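Test system: recombinant human SENP1 catalytic domain, His6-tagged / Medium: pH 8 Tris buffer with EDTA, NaCl, BME, BSA, NP40, catalase / Also added: SUMO1 FRET substrate flanked by Cypet and Ypet, 25 nM / Times: 50 min reaction at room temperature / Signal: FRET, CFP and YFP emission / Control set: no-enzyme low control and enzyme-plus-DMSO high control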
SENP8 block-2: SENP8 protease inhibitors, primary screen, biochemical, luminescence | purified SENP8, Z-RLRGG-aminoluciferin cleavage | inhibition, % at 10 µM | actives 1.2% (n = 330,000); in the data active = inhibition above about 50%
SENP7 inh: SENP7 protease inhibitors, primary screen, biochemical, luminescence, uHTS. inhibition, % at 5 µM. recombinant SENP7, Z-RLRGG-aminoluciferin luminescence, 40 min. AID 434973, 2010. Sentrin-specific protease 7 (Homo sapiens), Q9BQF6. actives 1.5% (n = 330,000);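 active = inhibition above about 50% at the single test dose, limit read from the data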;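 note: plate controls were DMSO with enzyme for no effect and no enzyme buffer wells for full effect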
SENP8 conf: SENP8 protease inhibitors, retest, confirmation, biochemical, luminescence, single concentration; Recombinant SENP8, Z-RLRGG-aminoluciferin luminescence, 60 min; AID 488912, 2010; actives 40% (n = 6,200); shares compounds with SENP7 inh; inhibition, % at 12.5 µM;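 active = mean inhibition across replicates above about 50%, limit read from the data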
SENP6 confirm: SENP6 protease inhibitors, confirmation, biochemical, luminescence, single concentration. shares compounds with SENP7 inh. recombinant SENP6, Z-RLRGG-aminoluciferin luminescence. inhibition, % at 12.5 µM. actives 58% (n = 6,200). AID 488915, 2010
SENP7 confirm: SENP7 protease inhibitors, retest, confirmation, biochemical, luminescence, single concentration | actives 69% (n = 6,200) | recombinant SENP7, Z-RLRGG-aminoluciferin luminescence, 40 min | inhibition, % at 12.5 µM | shares compounds with SENP7 inh | AID 488917, 2010
Casp3 SENP sel: caspase-3 protease inhibitors, confirmation, selectivity assay for SENP inhibitor project, biochemical, single concentration; shares compounds with SENP7 inh; purified caspase-3, Z-DEVD-aminoluciferin luminescence, 60 min; inhibition, % at 12.5 µM; actives 60% (n = 6,200);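 active = mean inhibition above about 50%, limit read from the data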;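 note: plate controls were enzyme with DMSO for no effect and wells without caspase-3 for full effect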
Target sequence (P42574 28-227 limits assumed): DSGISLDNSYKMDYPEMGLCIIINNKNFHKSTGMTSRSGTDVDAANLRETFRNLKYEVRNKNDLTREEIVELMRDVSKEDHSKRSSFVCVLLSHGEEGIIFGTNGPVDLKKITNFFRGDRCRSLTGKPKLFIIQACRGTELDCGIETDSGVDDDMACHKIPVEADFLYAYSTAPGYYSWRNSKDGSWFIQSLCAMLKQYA
SENP luc ctr: interferes with luciferase luminescence in SENP counter-screen | Pre-incubated SENP8/Z-RLRGG-aminoluciferin, luciferase luminescence interference | shares compounds with SENP7 inh | inhibition, % at 12.5 µM | AID 488919 | actives 39% (n = 6,200);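 active = mean inhibition above about 50% when retested at one dose, limit read from the data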;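 note: plate controls were DMSO wells with completed reaction for no effect and substrate without enzyme for full effect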
Starred values were filed as active, the others as inactive; x = not tested or not shown.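 Rule for the calls, unless noted: active = mean inhibition above about 50% in the one-dose retest (limit read from the data); inactive = the rest.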

SMILES | SENP8 block-1 | SENP6 block | SENP1 FRET inh | SENP8 block-2 | SENP7 inh | SENP8 conf | SENP6 confirm | SENP7 confirm | Casp3 SENP sel | SENP luc ctr
Cc1ccc(-c2noc(-c3cccs3)n2)cc1 | 10 | 95* | 2 | 95* | -5 | 14 | 97* | 103* | 90* | 70*
Cc1cccc(C(=O)Nc2cccc(C(=O)N/N=C/c3ccc4c(c3)OCO4)c2)c1 | -148 | 50* | -17 | 34 | -7 | 58* | 46 | 46 | 47 | 26
CN1CCN(c2ccc(-c3ccnn3C(=O)Nc3cccc(C(F)(F)F)c3)cc2)CC1 | 5 | -12 | 2 | -8 | 2 | x | x | x | x | x
O=C(/C=C/c1ccccc1Br)c1ccc2c(c1)OCO2 | 14 | 94* | 2 | 91* | 92* | 72* | 74* | 64* | 60* | 54*
Cc1cc(C(=O)Nc2ccc(N3CCOCC3)c(Cl)c2)c(C)o1 | 23 | 77* | 2 | 57* | 58* | 71* | 69* | 88* | 77* | 74*
Oc1c(-c2cc(-c3ccco3)[nH]n2)ccc2ccccc12 | -11 | 44 | 8 | 55* | 55* | 3 | 69* | 86* | 17 | 5
COc1cc(OC)cc(C(=O)Nc2ccc([N+](=O)[O-])cn2)c1 | 5 | 50 | -1 | 25 | 81* | 9 | 11 | 24 | 46 | 12
COc1ccccc1CN=c1c([N+](=O)[O-])nn(-c2ccc3c(c2)OCCO3)n1O | 26 | 46 | -2 | 22 | 59* | -11 | 2 | -9 | 8 | 0
CC(=O)c1cc(O)c2ccccc2c1O | -18 | 60* | -27 | 27 | 8 | 1 | 10 | -2 | -2 | 1
CC(OC(=O)CCC(=O)N1CCN(S(=O)(=O)c2ccc3ccccc3c2)CC1)C(=O)NC(N)=O (centres undefined) | 16 | -12 | 0 | 2 | -1 | x | x | x | x | x
O=c1oc2ccccc2cc1-c1nc2c(s1)CCCC2 | -315 | 48 | -27 | 94* | 99* | -4 | 44 | 100* | 84* | 12
O=C(Nc1ccc(-c2nc3cc(Cl)ccc3o2)cc1)C1CCCO1 (centres undefined) | -266 | 30 | -1 | 10 | 70* | 12 | 18 | 42 | 42 | 10
COc1ccc2oc(=O)c(C(=O)Nc3cccc(C(C)=O)c3)cc2c1 | -107 | -15 | -23 | -7 | -8 | x | x | x | x | x
COCCNC(=O)COC(=O)C1=Cc2ccccc2OC1 | -76 | -11 | 0 | 10 | -2 | x | x | x | x | x
O=C(O)c1ccc(CSc2nnc(SCc3ccccc3)s2)cc1 | 16 | -26 | 0 | 3 | -2 | x | x | x | x | x
CN(C)CCN1CCN(C2CN(Cc3ccc([N+](=O)[O-])cc3)S(=O)(=O)C2)CC1 (centres undefined) | 12 | x | 2 | x | x | x | x | x | x | x
Oc1cccc2ccc(/C=C/c3ccccc3Br)nc12 | -46 | 90* | 2 | 82* | 70* | 72* | 87* | 91* | 78* | 66*
COC(=O)[C@@]12C[C@@H](CC(=O)NCc3cccc4ccccc34)C(=O)N(Cc3ccccc3)C1=CCC(C)(C)C2 | 18 | x | 0 | x | x | x | x | x | x | x
COc1ccc(NC(=O)c2cc(-c3cccc(OC)c3)on2)cc1 | 18 | -20 | 2 | -14 | 5 | x | x | x | x | x
Cc1ccc(NC(=O)C[n+]2ccn(C3=C([O-])c4ccccc4C3=O)c2)cc1 | 33 | -1 | 3 | 4 | 8 | x | x | x | x | x
O=C(N=Nc1c(O)[nH]c2ccccc12)c1ccc(CN2CCOCC2)cc1 | 25 | -3 | 3 | 1 | 4 | x | x | x | x | x
O=C(/C=C\Nc1ccccn1)c1ccccc1 | -209 | 95* | -16 | 90* | 97* | 96* | 96* | 102* | 97* | 94*
O=C(O)c1ccc(N/N=C/c2ccc(-c3cc(Cl)ccc3Cl)o2)cc1 | -452 | 76* | -36 | 53* | -5 | -4 | 85* | 86* | 2 | 29
c1ccc(-c2cnc(-c3cccnc3)o2)cc1 | -482 | 0 | 1 | 0 | 4 | x | x | x | x | x
COc1cccc(-c2nc3sc4c(c3c(=O)[nH]2)CCCCC4)c1 | -297 | -2 | -13 | 1 | 25 | x | x | x | x | x
SMILES | SENP8 block-1 | SENP6 block | SENP1 FRET inh | SENP8 block-2 | SENP7 inh | SENP8 conf | SENP6 confirm | SENP7 confirm | Casp3 SENP sel | SENP luc ctr
Cc1ccc2nc(NC(=O)CCCC(=O)O)sc2c1 | 4 | 55* | 2 | 54* | 58* | 3 | 16 | 27 | 18 | 7
COc1cccc(C(=O)/C=C/Nc2ccc(S(=O)(=O)Nc3onc(C)c3C)cc2)c1 | -2 | 88* | -5 | 78* | 58* | 68* | 67* | 86* | 68* | 25
O=C(CN1C(=O)C2(OCCCO2)c2ccccc21)NCc1ccccc1 | 5 | -16 | 2 | -4 | 52* | -8 | -4 | -8 | 4 | 1
O=[N+]([O-])c1ccc(Nc2ccc3ccccc3c2)nc1 | 12 | -3 | 3 | -16 | 9 | x | x | x | x | x
Cc1ccc(NC(=O)CN2CCc3cc4c(cc3C2)OCCCO4)cc1C | -22 | 9 | -1 | 2 | 4 | x | x | x | x | x
CCCN1C=CC(=C2C(=O)c3ccccc3C2=O)C=C1 | 21 | 95* | 14 | 90* | 93* | 93* | 98* | 102* | 98* | 60*
O=C(COC(=O)CCNS(=O)(=O)c1cccs1)Nc1ccccc1 | 1 | -4 | 1 | 6 | -6 | x | x | x | x | x
Cc1cc(C)c(C#N)c(OCC2CCCO2)n1 (centres undefined) | 8 | x | 0 | x | x | x | x | x | x | x
COC(=O)c1ccsc1NC(=O)CN1CCN(c2ncccn2)CC1 | 2 | -8 | -1 | -7 | -1 | x | x | x | x | x
O=[N+]([O-])c1ccc(N/N=C/c2ccccc2O)cc1 | -84 | 70* | -24 | 58* | 50 | -2 | 41 | 83* | 26 | 19
CCC(c1nnnn1-c1ccc2c(c1)OCCO2)N1CCN(C(C)=O)CC1 (centres undefined) | 15 | x | 3 | x | x | x | x | x | x | x
